An excerpt weighted towards active compounds, which were near 4.1% of everything screened.
KCNQ1 act = potentiators or activators of human KCNQ1 potassium channel; P51787; CHO-K1 KCNQ1, thallium flux FluxOR fluorescence; hits give high values; B-score at 10 µM; 310,000 compounds, 0.35% hits;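 active means fluorescence ratio B-score, a plate-corrected score, at least three library SD, with initial intensity B-score within 5 SD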
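assay system = CHO-K1 cells stably expressing KCNQ1 | medium = assay buffer, equal DMSO in all wells | timing = 37 °C overnight plating, 90-min dark dye load, 20-min compound pretreatment | measured by = kinetic FluxOR thallium fluorescence, 10-s 1-Hz baseline, 110-s post-stimulus read | measure = fluorescence change relative to baseline, converted to B score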
hERG protect = shields human hERG channel from block by proarrhythmic agents; Q12809; CHO-hERG, FluxOR thallium flux, dofetilide IC70 present; activation (rescue from dofetilide block), less the hit threshold, % at 10 µM; 310,000 compounds, 0.51% hits;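 active means activation above the mean of controls blocked by dofetilide plus 5 SD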;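 further: thallium influx through hERG after potassium depolarization seen as dye fluorescence rise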
KCNK3 block = human KCNK3 channel inhibition, primary screen; B-score at 10 µM; CHO-KCNK3 thallium flux, FluxOR fluorescence; hits give low values; O14649; 340,000 compounds, 0.84% hits; AID 602410;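 active means B-score under library mean minus 4 SD, starting fluorescence ratio at most library mean plus 5 SD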;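 further: more negative B-score means stronger inhibition of thallium flux through KCNK3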
KCNQ1 inh = inhibitors of human KCNQ1 potassium channel; CHO-K1 KCNQ1, FluxOR thallium flux fluorescence; hits give high values; B-score at 10 µM; 310,000 compounds, 1.3% hits; AID 2642;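 active means compounds whose thallium flux B-score, printed positive for inhibition, exceeds three library SD while starting fluorescence stays within three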;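 further: channel opened by potassium depolarization with thallium stimulus after 20 min compound exposure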
KCNK9 block = human KCNK9 channel inhibition | Q9NPC2 | HEK293 KCNK9, FluxOR thallium flux fluorescence; hits give low values | B-score at 10 µM | 310,000 compounds, 1.2% hits;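 active means ratio B-score over 3 SD below the library mean, with starting fluorescence within 5 SD of its mean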;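 further: negative B-score means less thallium flux so channel inhibition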
Cl transport mod = modulators of human KCC2 chloride dependent transport. Q9H2X9. KCC2 cells, thallium flux FluoZin-2 fluorescence. B-score of Tl+ flux slope (higher = more flux/activation; lower = inhibition) at 10 µM. 190,000 compounds, 2.2% hits;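 active means thallium flux slope and its plate-corrected score both differing from the plate sample mean at a set confidence after two filtering rounds, in either direction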;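 further: slope of fluorescence scaled to starting intensity during 10 to 20 s after thallium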
An asterisk follows results filed as active; i = inactive; . = no result shown.

SMILES	KCNQ1 act	hERG protect	KCNK3 block	KCNQ1 inh	KCNK9 block	Cl transport mod
Cc1cccc(-c2cc3nc4c(c(NCc5ccco5)n3n2)CCCC4)c1	i	-9	i	i	-7.2*	2
CCn1c(C(=O)OC)cc2c1ccn2-c1ccc(F)cc1	i	-3	i	i	i	0.46
CC(=O)Nc1ccc(NC(=O)C(C)OC(=O)CC23CC4CC(CC(Br)(C4)C2)C3)cc1 (stereo not given)	.	.	i	.	.	.
CCOC(=O)/C(C#N)=C\C=C1C=CN(C)C=C1	i	-15	i	8*	i	i
Cc1onc(-c2c(Cl)cccc2Cl)c1C(=O)n1nnc2ccccc21	i	4.8*	.	i	i	0.062
CC(C)C(c1nnnn1Cc1ccco1)N1CCN(c2cccc(Cl)c2)CC1 (stereo not given)	i	-4	i	i	-8*	-0.35
Cc1c(C(=O)N2CCc3ccccc3C2)oc2ccc(S(=O)(=O)N3CCCCCC3)cc12	i	-18	i	i	-6.8*	-0.92
Clc1ccc(CSc2nnnn2-c2ccc3c(c2)OCO3)c(Cl)c1	i	-8	i	i	-7*	-1.6
Cc1c(-c2ccn[nH]2)cc(NC(=O)c2ccc(Cl)cc2)c(=O)n1N	i	5.0*	i	i	i	-0.25
COC(=O)[C@@]12CCCCN1[C@H](c1ccc(-c3cccc(Cl)c3)c(OC)c1)[C@H]1C(=O)N(C)C(=O)[C@H]12	i	-5	i	i	i	.
CCOc1ccc(S(=O)(=O)N(C)c2ccc(OCC(=O)Nc3nc4ccccc4s3)cc2)cc1	i	-7	i	8*	i	0.037
Cc1ccccc1CCNC(=O)Cn1ccc2cc(S(=O)(=O)N3CCCC3)ccc21	i	-4	i	i	i	.
Cc1noc(C)c1NC(=O)N(C)C[C@H]1Oc2ccc(NC(=O)Nc3ccc(C(F)(F)F)cc3)cc2C(=O)N([C@H](C)CO)C[C@@H]1C	.	.	i	.	.	.
Cc1ccccc1CN1CCC(CNC(=O)C2CCCN(c3ncnc4c3nc3n4CCCCC3)C2)CC1 (stereo not given)	i	-9	i	i	i	.
O=C(N/N=C/c1cccnc1)c1ccccc1OCc1ccc(Cl)cc1	i	-5	.	i	-6.9*	-3.4
CC(C)(C)[C@H]1CCC(=O)N([C@H](CSc2ccccc2)Cc2ccccc2)CC1	i	-9	i	i	-6.8*	.
Cn1c(=O)c([N+](=O)[O-])c(Cl)c2ccccc21	i	-30	i	9*	i	-1.1
CCCC(C(=O)Nc1cccc(S(=O)(=O)N2CCCC2)c1)c1ccccc1 (stereo not given)	i	-11	i	i	-7.4*	.
C/C(=N\NC(=O)c1c(Br)c(C)nn1C)c1ccc(NC(=O)c2ccoc2C)cc1	i	-5	i	i	i	0.56
CCOc1ccc(OCC(=O)N(CCC2=CCCCC2)c2c(N)n(Cc3ccccc3)c(=O)[nH]c2=O)cc1	i	-15	i	i	i	.
CCC(C)NC(=O)c1ccc(CSCc2ccccc2Cl)o1 (stereo not given)	i	1	i	i	-6.7*	.
O=C(CSc1nc2cc(Cl)ccc2s1)NC1CCCc2ccccc21 (stereo not given)	i	-3	i	i	-7.8*	-0.2
Cn1c(CC(=O)Nc2ccccc2)cc2ccccc21	i	-7	i	i	i	.
CCOC(=O)c1c(C)[nH]c(C)c1C(=O)CSc1nc2ccccc2c(=O)n1-c1ccc(Cl)cc1	i	-9	i	6*	i	-0.51
O=C(OC(C(=O)NC1CCCCC1)c1ccccc1F)c1ccco1 (stereo not given)	i	-8	i	i	i	.
SMILES	KCNQ1 act	hERG protect	KCNK3 block	KCNQ1 inh	KCNK9 block	Cl transport mod
COc1ccc(NC(=O)c2cc(-c3ccccn3)nc3ccccc23)cc1S(=O)(=O)N(C)C	.	.	i	.	.	.
CCOC(=O)C1(CCOc2ccccc2)CCN(Cc2cnc(SC)nc2)CC1	i	-7	i	i	i	-0.79
CC(=O)c1sc(-c2ccccc2)cc1NS(=O)(=O)c1ccc(C)cc1	i	-3	i	i	i	30*
CC(=O)c1cccc(NC(=S)NNC(=O)c2ccc(C)c([N+](=O)[O-])c2)c1	i	-7	i	i	i	-0.59
Cc1cc(Cn2nc(-c3ccccc3)cc2C(=O)NCC2CC2)on1	i	-12	i	i	i	.
CCCn1nc(NC(=O)COC)c2cc3cc(C)ccc3nc21	i	-6	i	i	i	.
O=C(Cc1coc(-c2ccc(F)cc2)n1)NCc1ccccc1	i	-6	i	i	i	-2.6*
CCN(Cc1ccccc1)S(=O)(=O)c1ccc(C(=O)N(CCCN(C)C)c2nc3cc4c(cc3s2)OCO4)cc1	i	-30	i	6*	i	.
CN(CC/C=C1/c2ccccc2CSc2ccccc21)CCCO	i	-7	i	i	i	1.3
Cc1ccc(S(=O)(=O)/C(C#N)=C/c2c(N3CCN(C)CC3)nc3ccccn3c2=O)cc1	i	-14	i	i	i	-0.01
CN1C(=O)c2cccc3c(Cl)ccc(c23)C1=O	i	-9	i	i	i	.
CC(Oc1cccnc1[N+](=O)[O-])C(=O)Nc1cccc(Cl)c1 (stereo not given)	.	.	i	.	.	.
O=C(c1ccc2c(=O)n(C3CCCC3)c(=S)[nH]c2c1)N1CCc2ccccc21	i	-10	i	i	i	17*
CCN(C(=O)COC(=O)c1oc2ccccc2c1C)c1c(N)n(Cc2ccccc2)c(=O)[nH]c1=O	.	.	i	.	.	.
Cc1ccc(CNC(=O)CCS(=O)(=O)c2cccc3nsnc23)cc1	i	4.9*	i	i	i	0.47
CSc1ccccc1NC(=O)CN(C)Cc1cccc(Cl)c1	i	-21	i	i	-7.2*	-0.87
COc1ccc(NC(=S)NC(=O)c2ccccc2Cl)cc1	i	-9	i	i	i	21*
CN1CCN(c2nc(-c3cccs3)nc3ccccc23)CC1	i	-12	i	i	i	0.087
Cc1ccc(C(=O)c2ccccc2C(=O)Nc2ccccc2)cc1	i	-12	i	i	i	.
Fc1cccc(/C=N/NC(=S)Nc2ccccc2Cl)c1	i	6.8*	i	i	i	41*
S=c1[nH]nc(-c2cccnc2)n1/N=C/c1cccs1	i	-9	i	i	i	0.068
O=C(c1ccco1)N(CCC(c1ccccc1)c1ccco1)Cc1ccccc1 (stereo not given)	i	-16	i	i	-7.2*	-0.34
CCOC(=O)c1c(-c2ccccc2)csc1NC(=S)NC	38*	8.9*	i	i	i	36*

High-throughput results (PubChem BioAssay)
